The nature of test [1]: inhibitors of TNFa-induced NFkB p65 translocation, primary screen, imaging, HUVEC, MLSMR starter and 10KST1 sets (AID 438;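 active means inhibition above 20% together with a positive visual image hit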;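 further: compound added about 3h40 before a 20 min TNFalpha stimulation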;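 on inhibition: signal is the nuclear over cytoplasmic p65 intensity ratio per well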). Particulars: HUVEC TNFa-induced p65 nuclear translocation; cell count: measured here: nuclei count (cytotoxicity indicator), at 2.08 µM; inhibition: at 2 µM, stronger effect = higher value, 0% TNFa-plus-vehicle, 100% no-TNFa wells.
Test [2] is described as follows: endothelial E-selectin expression blockers – imaging, HUVEC, immunofluorescence, MLSMR starter and 10KST1 sets, primary screen (AID 487).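 On inhibition: signal is fraction of cell area covered by stained E-selectin grains.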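 On nuclei count: 100% = median nuclei count of all wells on the same plate.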 The following applies: HUVEC TNFalpha-induced E-selectin immunofluorescence imaging, at 2 µM; inhibition: stronger effect = higher value; nuclei count: measured here: cell number, toxicity.
Test [3] can be described thus: Primary imaging screen for DUSP6 inhibitors that restore phospho-Erk in transfected HeLa cells, chemical complementation (AID 609;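 active means compounds giving at least 50% inhibition in the cell-based MKP-3 phosphatase rescue imaging test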;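 on inhibition: phospho-Erk level distribution per well compared with pooled transfected vehicle control wells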). Particulars: HeLa MKP-3 transfected, phospho-Erk imaging KS statistic, at 10 µM, cells stimulated with TPA for 15 min.
The target in test [4] is Dual specificity protein phosphatase 6 (Homo sapiens) (UniProt Q16828). The test is described as above. Particulars: HeLa MKP-3 transfected, phospho-Erk imaging KS statistic; at 10 µM; stronger effect = higher value; cells stimulated with TPA for 15 min.
In test [5] the target is Voltage-gated potassium channel subunit beta-2 (Rattus norvegicus) (UniProt P62483). As to the kind of experiment: inhibitors of rat Kvbeta2 reductase activity – biochemical, NADPH fluorescence, primary screen (AID 622;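 active means fluorescence slope higher than the sample average by over 3 SD, cut at about -0.22 in these data, passing the limit was not always enough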;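 further: slope of raw intensity against log time taken from 70 to 1610 s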). Particulars: recombinant KvBeta, 4-cyanobenzaldehyde reduction, at 10 µM, stronger effect = higher value.
For test [6] the target is unchanged. Kind of test: enhancers of rat Kvbeta2 NADPH turnover – biochemical, NADPH fluorescence, primary screen (AID 623;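 active means NADPH fluorescence slope more negative than the mean of all samples by about 3 SD, 99.7% confidence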;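 further: fluorescence intensity change per second fitted from 20 to 320 s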). Particulars: Recombinant KvBeta, NADPH fluorescence decrease slope, 10 min; at 10 µM; stronger effect = lower value.
Test [7] concerns the target Alpha-2C adrenergic receptor (Homo sapiens) (UniProt P18825). Kind of test: compounds altering alpha2C-coupled GIRK flux – cell-based, HEK293 alpha2C/GIRK1/2, thallium flux, primary screen (AID 624;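 active means fluorescence slope after compound addition differing from the mean of all screened samples at 99.7% confidence, in either direction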;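 further: slope of fluorescence ratio to pre-addition baseline per second over 15 to 24 s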). Particulars: thallium flux BTC fluorescence, at 10 µM, actives lie on both sides.
A short description of test [8]: inhibitors of larval lipid processing in zebrafish, primary screen, whole organism, PED6 fluorescence, gall bladder and intestine (AID 686;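 active means a full or partial loss of lipid-probe fluorescence in the fish gall bladder, intestine or both, judged by eye; inactive means no fluorescence loss, or compound toxic to the fish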;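 further: signal comes from phospholipase A2 cleavage of quenched PED6 carried via bile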). The following applies: Zebrafish larvae PED6 lipid processing, fluorescence scoring; screened at 20 µM (by protocol). The essentials: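 Doses: 20 µM single dose. Test system: live zebrafish larvae aged 5-7 days, whole organism. Quantity: five larvae per well. Measured by: By-eye fluorescence microscopy. Reagent: ingested quenched lipid PED6 at 100 nM. Read-out: visual per-well fluorescence inhibition score. Times: overnight exposure of larvae to compound plus PED6.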

Test [9] can be described thus: loss of swimming-algae plug formation – whole organism, Chlamydomonas reinhardtii, WT vs cilia-less mutant, absorbance, 96-well, primary screen (AID 463189;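 active means inhibition at or above 50% relative to wild type and mutant plate controls; inactive means inhibition below 50%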;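 further: 0% = wild type cc124 cells in DMSO and 100% = ciliumless bld1 mutant cells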). Particulars: Chlamydomonas reinhardtii gravitaxis, OD600 absorbance, 2 days; at 10 µM; stronger effect = higher value.
The mark [10] stands for this setting: measured here: cell density z-score.
Setting [11] is: measured here: nuclear c-Myc green intensity z-score.
Where [12] appears, read: measured here: nuclear pErk red intensity z-score, stronger effect = higher value.

Experimental findings from PubChem BioAssay are described below.

SMILES strings stand for the structures. Calls of active or inactive are those of the source.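 How the source made its calls, unless noted: active means visually confirmed hit in the image check and inhibition above 20%; inconclusive means visually confirmed hit but inhibition not above 20%; inactive means no visual hit in the image check.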

Voltage-gated potassium channel subunit beta-2 (Rattus norvegicus), sequence (P62483 whole entry, looked up): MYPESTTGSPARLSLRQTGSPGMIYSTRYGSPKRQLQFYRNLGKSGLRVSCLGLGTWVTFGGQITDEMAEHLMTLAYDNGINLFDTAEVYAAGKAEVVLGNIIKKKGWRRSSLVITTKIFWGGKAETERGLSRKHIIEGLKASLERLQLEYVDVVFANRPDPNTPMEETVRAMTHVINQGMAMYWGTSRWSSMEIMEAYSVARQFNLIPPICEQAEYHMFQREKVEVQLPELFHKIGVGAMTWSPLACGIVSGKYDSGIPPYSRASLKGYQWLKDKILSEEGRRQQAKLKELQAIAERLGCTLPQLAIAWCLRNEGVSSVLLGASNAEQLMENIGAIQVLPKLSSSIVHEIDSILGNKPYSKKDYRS
Dual specificity protein phosphatase 6 (Homo sapiens), sequence (Q16828 whole entry, looked up): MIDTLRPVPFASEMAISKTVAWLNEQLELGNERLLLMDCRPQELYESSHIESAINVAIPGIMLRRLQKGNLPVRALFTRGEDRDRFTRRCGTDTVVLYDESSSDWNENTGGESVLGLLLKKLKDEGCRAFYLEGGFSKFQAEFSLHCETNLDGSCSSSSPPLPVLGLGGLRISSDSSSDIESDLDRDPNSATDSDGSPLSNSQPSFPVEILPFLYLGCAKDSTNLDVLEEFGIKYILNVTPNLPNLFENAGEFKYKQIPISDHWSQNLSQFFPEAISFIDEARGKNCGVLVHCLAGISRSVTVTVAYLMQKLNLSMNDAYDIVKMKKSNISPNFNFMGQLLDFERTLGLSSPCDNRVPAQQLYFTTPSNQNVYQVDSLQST
Alpha-2C adrenergic receptor (Homo sapiens), sequence (P18825 whole entry, looked up): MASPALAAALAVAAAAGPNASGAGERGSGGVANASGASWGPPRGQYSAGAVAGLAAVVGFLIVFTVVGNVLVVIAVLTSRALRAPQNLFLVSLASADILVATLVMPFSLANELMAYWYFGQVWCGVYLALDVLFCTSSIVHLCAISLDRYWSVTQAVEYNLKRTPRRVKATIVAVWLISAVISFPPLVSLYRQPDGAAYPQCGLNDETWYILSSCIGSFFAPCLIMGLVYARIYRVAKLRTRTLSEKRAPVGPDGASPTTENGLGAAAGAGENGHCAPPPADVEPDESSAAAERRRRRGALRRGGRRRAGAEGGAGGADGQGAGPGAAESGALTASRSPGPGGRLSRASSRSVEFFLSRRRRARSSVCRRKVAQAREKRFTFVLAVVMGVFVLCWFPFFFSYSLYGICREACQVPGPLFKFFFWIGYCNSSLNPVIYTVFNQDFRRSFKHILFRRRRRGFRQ

The inhibition is the change of the read-out against control, counted positive when it falls. On to `Cc1c(N=Cc2c(O)n(C3CCCCC3)c(=O)[nH]c2=O)c(=O)n(-c2ccccc2)n1C`, for which the cell count in test [1] came to 671. The inhibition was -20.1% (inactive) in test [1], -93.8% (inactive) in test [2], 21% (inactive) in test [4] and -4.72% (inactive) in [9]. This compound showed a nuclei count in [2] of 139%. Also, the z-score in test [3] (setting [10]) was -0.195; in test [3] (setting [11]), -1.05; in test [3] (setting [12]), 0.314. In test [5], the fluorescence slope is -0.396 (inactive). Also, the NADPH fluorescence slope in test [6] is -3e-05 (inactive). The slope in test [7] was 0.00508 (inactive). The outcome in test [8] was “active; weak signal in gallbladder and intestine”.
`Cc1ccc2c(c1)C(CCN)C(=O)N2Cc1ccccc1` (stereo unspecified): in [1], the cell count is 622. The inhibition in test [1] is -12.2% (inactive); in test [2], -11.3% (inactive); in [4], -15% (inactive); in test [9], 9.26% (inactive). The compound also displayed a nuclei count in [2] of 154%. Further, the z-score in [3] (setting [10]) came to 0.106; in test [3] (setting [11]), 0.432; in test [3] (setting [12]), 0.437. The fluorescence slope in test [5] is -0.424 (inactive). The NADPH fluorescence slope in test [6] is -3.4e-05 (inactive). Further, the slope in test [7] is 0.00511 (inactive). In [8], the call was inactive.
For the compound `CCc1cccc(C)c1N(C(=O)Cn1c(=O)[nH]c2ccccc21)C(C)COC` (stereo unspecified), the cell count in [1] amounted to 362. The inhibition is -2.1% (inactive) in [1], -33.7% (inactive) in test [2], 5.57% (inactive) in [4] and 32.6% (inactive) in [9]. This compound also displayed a nuclei count in test [2] of 97%. Moreover, the z-score was 0.81 in test [3] (setting [10]), -0.372 in test [3] (setting [11]) and 0.826 in [3] (setting [12]). Besides, the fluorescence slope in test [5] is -0.546 (inactive). In addition, the NADPH fluorescence slope in [6] is -4.3e-07 (inactive). The slope in [7] is 0.00687 (inactive). Besides, in test [8], the call was inactive.
For `CCn1cc(C(=O)NCCCN(C)C)c(=O)c2cc(F)c(N3CCN(C)CC3)cc21`, in [1], the cell count turned out to be 360. The inhibition in test [1] is -2.8% (inactive); in test [2], -88% (inactive); in test [4] it was -7.28% (inactive); in test [9], 22% (inactive). This compound yielded a nuclei count in [2] of 130%. Besides, the values for the z-score in [3] (setting [10]), in [3] (setting [11]) and in test [3] (setting [12]) were -0.583, 1.7 and -0.542, respectively. Moreover, the fluorescence slope in [5] was -0.286 (inactive). For the same compound, the NADPH fluorescence slope in test [6] is -5e-06 (inactive). Besides, the slope in [7] was 0.00472 (inactive). For the same compound, the result in test [8] was inactive.
On to `COc1cccc(Cn2c(NCC(C)C)nc3c2c(=O)n(C)c(=O)n3C)c1`, for which the cell count in [1] is 341. Besides, the inhibition in test [1] was 3.2% (inactive); in [2], -77.7% (inactive); in test [4], -0.624% (inactive); in test [9] it was -12.8% (inactive). The nuclei count in test [2] stood at 127%. Further, the z-score was -0.509 in test [3] (setting [10]), 0.441 in test [3] (setting [11]) and 1.11 in test [3] (setting [12]). For the same compound, the fluorescence slope in test [5] is -0.385 (inactive). The NADPH fluorescence slope in test [6] was 4.1e-05 (inactive). Moreover, the slope in test [7] is 0.00489 (inactive). Besides, the outcome in test [8] was inactive.
With `Cn1c(=NCC(O)COc2ccccc2)sc2ccccc21` (stereo unspecified), the cell count in test [1] was 482. Further, the inhibition in test [1] was 7.1% (inactive); in test [2], -85.2% (inactive); in [4] it was -8.95% (inactive); in test [9], 16.2% (inactive). In [2], this compound came in with a nuclei count of 167%. Also, the figures for the z-score in [3] (setting [10]), in test [3] (setting [11]) and in test [3] (setting [12]) were 0.424, -0.57 and 0.805, respectively. The fluorescence slope in test [5] is -0.367 (inactive). Besides, in test [6], the NADPH fluorescence slope was -3.8e-05 (inactive). In addition, the slope in test [7] was 0.00465 (inactive). Also, the result in test [8] was inactive.
In the case of `COc1cc(C)nc(N(C)S(=O)(=O)c2ccccc2Cl)n1`, in test [1], the cell count was 587. Besides, the inhibition in test [1] is -9% (inactive); in test [2], 26.6% (inactive); in test [4] it was 9.82% (inactive); in test [9], -1.55% (inactive). In test [2], this compound gave a nuclei count of 175%. The z-score in [3] (setting [10]) is 1.16; in test [3] (setting [11]), 0.469; in test [3] (setting [12]), -0.133. In addition, the fluorescence slope in test [5] was -0.36 (inactive). In addition, the NADPH fluorescence slope in [6] was 3.2e-06 (inactive). Besides, the slope in [7] is 0.00436 (inactive). The compound was called inactive in test [8].
